We go through one compound from ChEMBL document CHEMBL1157367, “Systematic comparison of the population pharmacokinetics and pharmacodynamics of piperacillin in cystic fibrosis patients and healthy volunteers” (Antimicrob Agents Chemother, 2007).

Assay type in all cases: ADME, organism-based
Data set [1] can be described thus: Total clearance in cystic fibrosis patient at 4 g, iv. As to conditions: human, in vivo. The procedure, abridged:
(§1)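 Single 5-min IV infusion of 4 g piperacillin. Forearm-vein blood drawn from the arm opposite the infusion line pre-dose, at end of infusion, and 5 min to 24 h afterwards. Plasma iced, frozen at –70°C, acetonitrile-deproteinized with mezlocillin internal standard. Reversed-phase HPLC, UV 220 nm, linear 0.200–150 mg/liter. Unscaled parameters by noncompartmental analysis.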

A short description of data set [2]: Volume of distribution at steady state in cystic fibrosis patient at 4 g, iv. The settings on record: human, in vivo, read-out: Vdss. The procedure, abridged:
as §1

Data set [3] is described as follows: Peak drug level in cystic fibrosis patient at 4 g, iv. The settings on record: human, in vivo, read-out: Drug uptake. A digest of the protocol:
as §1

The nature of data set [4]: Terminal half life in cystic fibrosis patient at 4 g, iv. As to conditions: human, in vivo. The procedure, abridged: as §1
Data set [5] in a line: Mean residence time in cystic fibrosis patient at 4 g, iv. The settings on record: human, in vivo. A digest of the protocol: as §1
The nature of data set [6]: Total clearance in healthy human at 4 g, iv. As to conditions: in vivo. The procedure, abridged: as §1
Data set [7] in a line: Volume of distribution at steady state in healthy human at 4 g, iv. As to conditions: in vivo, read-out: Vdss. A digest of the protocol:
as §1

A short description of data set [8]: Peak drug level in healthy human at 4 g, iv. As to conditions: in vivo, read-out: Drug uptake. A digest of the protocol: as §1
A short description of data set [9]: Terminal half life in healthy human at 4 g, iv. As to conditions: in vivo. The procedure, abridged: as §1
Data set [10] in a line: Mean residence time in healthy human at 4 g, iv. The settings on record: in vivo. A digest of the protocol:
as §1

Data set [11] is described as follows: Clearance in cystic fibrosis patient with lean body mass of 53 kg at 4 g, iv. The settings on record: human, in vivo. The procedure, abridged:
(§2)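 4 g piperacillin as a single 5-min IV infusion. Serial plasma sampled to 24 h and assayed by reversed-phase HPLC-UV (220 nm, mezlocillin internal standard, LOQ 0.200 mg/liter). Population PK model fitted in NONMEM with body size described by lean body mass and a CF-specific scale factor. Combined additive plus proportional residual error.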

Data set [12] in a line: Volume of distribution at steady state in cystic fibrosis patient with lean body mass of 53 kg at 4 g, iv. The settings on record: human, in vivo, read-out: Vdss. A digest of the protocol:
as §2

Data set [13] in a line: Clearance in healthy human with lean body mass of 53 kg at 4 g, iv. As to conditions: in vivo. A digest of the protocol: as §2
The test system of another data set is Homo sapiens. Kind of data set: Peripheral volume of distribution in cystic fibrosis patient with lean body mass of 53 kg at 4 g, iv. The settings on record: in vivo. A digest of the protocol:
as §2

A short description of data set [14]: Volume of distribution at steady state in healthy human with lean body mass of 53 kg at 4 g, iv. As to conditions: in vivo, read-out: Vdss. A digest of the protocol: as §2

What is called clearance is the rate of elimination divided by the concentration. A lower clearance goes with a low capacity for elimination. For orientation: half-life means the time in which the quantity being followed falls by half. Read a low half-life as rapid decline. As usually defined, the MRT is the average time that molecules of a dose stay in the body. Regarding `CCN1CCN(C(=O)N[C@@H](C(=O)N[C@@H]2C(=O)N3[C@@H]2SC(C)(C)[C@@H]3C(=O)O)c2ccccc2)C(=O)C1=O` [PIPERACILLIN], the clearance was 146 mL/min in [1], 195 mL/min in data set [6], 188 mL/min in [11] and 188 mL/min in data set [13]. Moreover, the Vd in [2] came out at 8.13 L; in [7], 11.8 L; in data set [12], 9.61 L; in data set [14], 10.4 L. The Cmax in data set [3] worked out at 767 µg/mL; in data set [8] it was 446 µg/mL. Also, the half-life in data set [4] is 41.4 min; in [9], 63 min. Besides, the MRT in data set [5] was found to be 51 min; in data set [10] it was 61.2 min. This compound came in with a Vp/F in the data set with Homo sapiens of 3.12 L.
